Experimental data as given in ChEMBL document CHEMBL1142420, “Synthesis and DNA-cleaving activity of lactenediynes conjugated with DNA-complexing moieties” (2008).

What was measured:
Format in all cases: functional
786-0 = assay: Cytotoxicity against human 786-0 cells after 48 hrs by SRB assay; details: 786-0, 48 h
Procedure, shortened: (§1)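 Run at NCI: cell lines exposed 48 h to a range of concentrations, with untreated controls under identical conditions. Growth measured by sulforhodamine B staining with colorimetric read-out. Percent growth computed from test, time-zero and control absorbances. GI50, TGI and LC50 read from PG versus log10 molar concentration as the concentrations giving PG = 50, 0 and -50.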

SK-MEL-2 = assay: Cytotoxicity against human SK-MEL-2 cells after 48 hrs by SRB assay; details: SK-MEL-2, 48 h; procedure, shortened: as §1
U-251 = assay: Cytotoxicity against human U251 cells after 48 hrs by SRB assay; details: U-251, 48 h; procedure, shortened: as §1
NCI-H460 = assay: Cytotoxicity against human NCI-H460 cells after 48 hrs by SRB assay; details: NCI-H460, 48 h; procedure, shortened: as §1
M14 = assay: Cytotoxicity against human M14 cells after 48 hrs by SRB assay; details: M14, 48 h; procedure, shortened: as §1
SW-620 = assay: Cytotoxicity against human SW620 cells after 48 hrs by SRB assay; details: SW-620, 48 h; procedure, shortened: as §1
HCC 2998 = assay: Cytotoxicity against human HCC2998 cells after 48 hrs by SRB assay; details: HCC 2998, 48 h; procedure, shortened: as §1
T47D = assay: Cytotoxicity against human T47D cells after 48 hrs by SRB assay; procedure, shortened: as §1
OVCAR-8 = assay: Cytotoxicity against human OVCAR8 cells after 48 hrs by SRB assay; details: OVCAR-8, 48 h; procedure, shortened: as §1
MOLT-4 = assay: Cytotoxicity against human MOLT4 cells after 48 hrs by SRB assay; details: MOLT-4, 48 h; procedure, shortened: as §1
COLO 205 = assay: Cytotoxicity against human COLO205 cells after 48 hrs by SRB assay; details: COLO 205, 48 h; procedure, shortened: as §1
OVCAR-4 = assay: Cytotoxicity against human OVCAR4 cells after 48 hrs by SRB assay; details: OVCAR-4, 48 h; procedure, shortened: as §1
MDA-MB-231 = assay: Cytotoxicity against human MDA-MB-231 cells after 48 hrs by SRB assay; details: MDA-MB-231, 48 h; procedure, shortened: as §1
RXF 393 = assay: Cytotoxicity against human […] cells after 48 hrs by SRB assay; details: RXF 393, 48 h; procedure, shortened: as §1
UACC-257 = assay: Cytotoxicity against human UACC257 cells after 48 hrs by SRB assay; details: UACC-257, 48 h; procedure, shortened: as §1
ACHN = assay: Cytotoxicity against human ACHN cells after 48 hrs by SRB assay; procedure, shortened: as §1
KM12 = assay: Cytotoxicity against human KM12 cells after 48 hrs by SRB assay; details: KM12, 48 h; procedure, shortened: as §1
A498 = assay: Cytotoxicity against human A498 cells after 48 hrs by SRB assay; details: A498, 48 h; procedure, shortened: as §1
NCI/ADR-RES = assay: Cytotoxicity against human NCI/ADR-RES cells after 48 hrs by SRB assay; procedure, shortened: as §1
EKVX = assay: Cytotoxicity against human EKVX cells after 48 hrs by SRB assay; procedure, shortened: as §1
TK-10 = assay: Cytotoxicity against human TK10 cells after 48 hrs by SRB assay; details: TK-10, 48 h; procedure, shortened: as §1
UO-31 = assay: Cytotoxicity against human UO31 cells after 48 hrs by SRB assay; details: UO-31, 48 h; procedure, shortened: as §1
HT-29 = assay: Cytotoxicity against human HT29 cells after 48 hrs by SRB assay; details: HT-29, 48 h; procedure, shortened: as §1
MDA-MB-435 = assay: Cytotoxicity against human MDA-MB-435 cells after 48 hrs by SRB assay; details: MDA-MB-435, 48 h; procedure, shortened: as §1
SNB-19 = assay: Cytotoxicity against human SNB19 cells after 48 hrs by SRB assay; details: SNB-19, 48 h
Procedure, shortened: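 Run at NCI: cells exposed 48 h to a range of concentrations, with untreated controls under identical conditions. Growth measured by sulforhodamine B staining with colorimetric read-out. Percent growth (PG) calculated from absorbance at 48 h with drug, at time zero, and at 48 h without drug. Log molar concentration plotted against PG; GI50 at PG = 50, TGI at PG = 0, LC50 at PG = −50.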

[1] = Cytotoxicity against human HS 578T cells after 48 hrs by SRB assay; procedure, shortened: as §1
BT-549 = assay: Cytotoxicity against human BT549 cells after 48 hrs by SRB assay; details: BT-549, 48 h; procedure, shortened: as §1
DU-145 = assay: Cytotoxicity against human DU145 cells after 48 hrs by SRB assay; details: DU-145, 48 h; procedure, shortened: as §1
OVCAR-5 = assay: Cytotoxicity against human OVCAR5 cells after 48 hrs by SRB assay; details: OVCAR-5, 48 h; procedure, shortened: as §1
HCT-15 = assay: Cytotoxicity against human HCT15 cells after 48 hrs by SRB assay; details: HCT-15, 48 h; procedure, shortened: as §1
[2] = read-out: Log LC50 (the source's name) (converted)

In the case of `CC(=O)O[C@@H]1C#C/C=C\C#CC[C@H]2C(=O)N(C(=O)OC(C)(C)C)[C@H]12`, the GI50 (786-0) is reported as 11.5 µM, the CC50 (786-0; [2]) is reported as greater than 100 µM and the TGI (786-0; read-out: Log TGI (converted)) is reported as 69.2 µM. For the same molecule, the GI50 (SK-MEL-2) was 47.9 µM, the CC50 (SK-MEL-2; [2]) was greater than 100 µM and the TGI (SK-MEL-2; read-out: Log TGI (converted)) was greater than 100 µM. For the same molecule, the GI50 (U-251) was 16.2 µM, the CC50 (U-251; [2]) was greater than 100 µM and the TGI (U-251; read-out: Log TGI (converted)) was greater than 100 µM. For the same molecule, the GI50 (NCI-H460) was 93.3 nM, the CC50 (NCI-H460; [2]) was greater than 100 µM and the TGI (NCI-H460; read-out: Log TGI (converted)) was greater than 100 µM. For the same molecule, the GI50 (M14) was 39.8 µM, the CC50 (M14; [2]) was greater than 100 µM and the TGI (M14; read-out: Log TGI (converted)) was greater than 100 µM. The GI50 (SW-620) was 13.5 µM, the CC50 (SW-620; [2]) was greater than 100 µM and the TGI (SW-620; read-out: Log TGI (converted)) was greater than 100 µM. It also gave a GI50 (HCC 2998) of 34.7 µM, a CC50 (HCC 2998; [2]) greater than 100 µM and a TGI (HCC 2998; read-out: Log TGI (converted)) greater than 100 µM. For the same molecule, the GI50 (T47D) was 100 µM, the CC50 (T47D; [2]) was greater than 100 µM and the TGI (T47D; read-out: Log TGI (converted)) was greater than 100 µM. The GI50 (OVCAR-8) was 14.5 µM, the CC50 (OVCAR-8; [2]) was greater than 100 µM and the TGI (OVCAR-8; read-out: Log TGI (converted)) was 89.1 µM. The GI50 (MOLT-4) was 407 nM, the CC50 (MOLT-4; [2]) was greater than 100 µM and the TGI (MOLT-4; read-out: Log TGI (converted)) was greater than 100 µM. The GI50 (COLO 205) was 39.8 µM, the CC50 (COLO 205; [2]) was greater than 100 µM and the TGI (COLO 205; read-out: Log TGI (converted)) was greater than 100 µM. For the same molecule, the GI50 (OVCAR-4) was greater than 100 µM, the CC50 (OVCAR-4; [2]) was greater than 100 µM and the TGI (OVCAR-4; read-out: Log TGI (converted)) was greater than 100 µM. The GI50 (MDA-MB-231) was greater than 100 µM, the CC50 (MDA-MB-231; [2]) was greater than 100 µM and the TGI (MDA-MB-231; read-out: Log TGI (converted)) was greater than 100 µM. The GI50 (RXF 393) was 20.4 µM, the CC50 (RXF 393; [2]) was greater than 100 µM and the TGI (RXF 393; read-out: Log TGI (converted)) was 69.2 µM. For the same molecule, the CC50 (UACC-257; [2]) was greater than 100 µM, the TGI (UACC-257; read-out: Log TGI (converted)) was greater than 100 µM and the GI50 (UACC-257; read-out: pGI50 (converted)) was 18.2 µM. It also gave a GI50 (ACHN) of 2630 nM, a CC50 (ACHN; [2]) greater than 100 µM and a TGI (ACHN; read-out: Log TGI (converted)) of 25.7 µM. For the same molecule, the GI50 (KM12) was greater than 100 µM, the CC50 (KM12; [2]) was greater than 100 µM and the TGI (KM12; read-out: Log TGI (converted)) was greater than 100 µM. For the same molecule, the GI50 (A498) was 17 µM, the CC50 (A498; [2]) was greater than 100 µM and the TGI (A498; read-out: Log TGI (converted)) was 97.7 µM. The GI50 (NCI/ADR-RES) was 28.8 µM, the CC50 (NCI/ADR-RES; [2]) was greater than 100 µM and the TGI (NCI/ADR-RES; read-out: Log TGI (converted)) was greater than 100 µM. For the same molecule, the GI50 (EKVX) was greater than 100 µM, the CC50 (EKVX; [2]) was greater than 100 µM and the TGI (EKVX; read-out: Log TGI (converted)) was greater than 100 µM. The GI50 (TK-10) was 35.5 µM, the CC50 (TK-10; [2]) was greater than 100 µM and the TGI (TK-10; read-out: Log TGI (converted)) was greater than 100 µM. It also gave a GI50 (UO-31) of 5.89 µM, a CC50 (UO-31; [2]) greater than 100 µM and a TGI (UO-31; read-out: Log TGI (converted)) greater than 100 µM. For the same molecule, the GI50 (HT-29) was greater than 100 µM, the CC50 (HT-29; [2]) was greater than 100 µM and the TGI (HT-29; read-out: Log TGI (converted)) was greater than 100 µM. For the same molecule, the GI50 (MDA-MB-435) was greater than 100 µM, the CC50 (MDA-MB-435; [2]) was greater than 100 µM and the TGI (MDA-MB-435; read-out: Log TGI (converted)) was greater than 100 µM. The CC50 (SNB-19; [2]) was greater than 100 µM, the TGI (SNB-19; read-out: Log TGI (converted)) was greater than 100 µM and the GI50 [1] was 53.7 µM. For the same molecule, the CC50 [1, 2] was greater than 100 µM, the TGI ([1]; read-out: Log TGI (converted)) was greater than 100 µM and the GI50 (BT-549) was 24.5 µM. The CC50 (BT-549; [2]) was greater than 100 µM, the TGI (BT-549; read-out: Log TGI (converted)) was greater than 100 µM and the GI50 (DU-145) was 16.2 µM. For the same molecule, the CC50 (DU-145; [2]) was greater than 100 µM, the TGI (DU-145; read-out: Log TGI (converted)) was 56.2 µM and the GI50 (OVCAR-5) was greater than 100 µM. The CC50 (OVCAR-5; [2]) was greater than 100 µM, the TGI (OVCAR-5; read-out: Log TGI (converted)) was greater than 100 µM and the CC50 (HCT-15; [2]) was greater than 100 µM. The TGI (HCT-15; read-out: Log TGI (converted)) was greater than 100 µM and the GI50 (HCT-15; read-out: pGI50 (converted)) was 40.7 µM.
